In brackets after ≈: the same amount, converted by molar mass.
Columns and labels:
Assay type in all cases: functional
Micrococcus luteus = assay: Antibacterial activity against Micrococcus luteus ATCC 9341 by bioautographic assay
How it was run: (§1)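 Overnight 37° nutrient-broth cultures; the developed TLC plate was dipped in the bacterial suspension and held moist at 37° for 20 h. It was then sprayed with 0.5% iodonitrotetrazolium chloride in H₂O and kept a further 4 h moist at 37°. Pure compounds were spotted (3 mm) at 0.1–5 μg in CH₂Cl₂, with chloramphenicol as positive control.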

Bacillus subtilis = assay: Antibacterial activity against Bacillus subtilis ATCC 6633 by bioautographic assay; how it was run: as §1
Escherichia coli = assay: Antibacterial activity against Escherichia coli ATCC 25922 by bioautographic assay
How it was run: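 Bioautography used an overnight 37° nutrient-broth culture, and the developed TLC plate was dipped in the suspension. It was incubated moist at 37° for 6 h, sprayed with 0.5% aqueous iodonitrotetrazolium chloride, then kept moist at room temperature for 15 h. White zones against pink colonies marked inhibition. Pure compounds were spotted (3 mm) at 0.1–5 μg in CH₂Cl₂, with chloramphenicol as positive control.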

KB = assay: Cytotoxicity against human KB cells after 72 hrs; conditions: read-out: ED50 (the source's name)
How it was run: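 KB cells were grown in BME with 10% heat-inactivated FBS at 37° under 5% CO₂. Samples in DMSO (final 0.5%) were added at log growth phase, at five concentrations, for 72 h. Growth was measured by protein determination as a percentage of DMSO-only controls, corrected for starting cell number. Assays were run in duplicate, and ED₅₀ was taken from semilogarithmic plots of the averaged data.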

Biomphalaria glabrata = assay: Molluscicidal activity against Biomphalaria glabrata assessed as mortality after 24 hrs by microscopy
How it was run: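 Snails exposed to samples dissolved in 100 μl DMSO and diluted to 100 ml with distilled H₂O. After 24 h, snails counted dead when no heartbeat was seen under the microscope.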

SMILES	MIC (Micrococcus luteus) [µg]	MIC (Bacillus subtilis) [µg]	MIC (Escherichia coli) [µg]	EC50 (KB) [mg/L]	LC100 (Biomphalaria glabrata) [ppm]
COc1cc(O)c(C(=O)CCc2ccccc2)c(O)c1	0.3	0.3	>5	> 10	>30
COC(=O)c1ccc2c(c1)C[C@H](C(C)(C)O)O2 [ANODENDROIC ACID METHYL ESTER]	>5	3.2	>5	> 10	–
COc1cc(O)c(C(=O)CCc2ccc(O)cc2)c(O)c1 [ASEBOGENIN]	0.6	0.1	>5	> 10	12
O=C(N[C@H](CO)[C@H](O)c1ccc([N+](=O)[O-])cc1)C(Cl)Cl [CHLORAMPHENICOL]	0.05	0.02	0.05	–	–
COC(=O)c1ccc(O)c(C(C=C(C)C)c2c(OC)cc(O)c(C(=O)CCc3ccccc3)c2O)c1 (stereo not given) [PIPERADUNCIN A]	1.6	1.6	>5	2.3 (≈ 4.69 µM)	–
COC(=O)c1ccc(O)c([C@H]2c3c(OC)cc(O)c(C(=O)CCc4ccccc4)c3O[C@@H]2C(C)(C)O)c1 [PIPERADUNCIN B]	0.4	0.2	>5	4.7 (≈ 9.28 µM)	–
COc1cc(O)c(C(=O)CCc2ccccc2)c(O)c1Cc1c(OC)cc(O)c(C(=O)CCc2ccccc2)c1O [PIPERADUNCIN C]	3	1.5	>5	> 10	–
COc1cc([C@@H]2c3cc4c(cc3[C@H](O)[C@H]3COC(=O)[C@H]23)OCO4)cc(OC)c1OC [PODOFILOX]	–	–	–	0.0003 (≈ 0.000724 µM)	–
COc1cc(O)c2c(c1)O[C@H](c1ccc(O)cc1)CC2=O [SAKURANETIN]	2	0.5	>5	10 (≈ 34.9 µM)	>30

Source: ChEMBL document CHEMBL1149025, “Cytotoxic and antibacterial dihydrochalcones from Piper aduncum” (1994)
